# Measured values published in ChEMBL document CHEMBL1828548, “Synthesis and pharmacological evaluations of novel 2H-benzo[b][1,4]oxazin-3(4H)-one derivatives as a new class of anti-cancer agents” (2011).
# Key:
# Format in all cases: functional
# A549 [1] = assay: Cytotoxicity against human A549 cells assessed as cell viability at 1 uM after 3 days by colorimetric MTT assay; details: A549, 72 h, read-out: Activity
# Summary of the method: (§1)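 A549 and DLD-1 cells from ATCC, grown as recommended, were seeded at 5000 cells/well the day before dosing. They were exposed for 3 days in medium with 5% FBS to compound diluted from 20 mM DMSO stocks (final up to 20 µM, 0.1% v/v DMSO). Cells then received 0.5 mg/mL MTT for 4 h, formazan was dissolved in 10% SDS/10 mM HCl, and A595 was read. Viability is % of 0.1% DMSO control; two experiments, triplicate points.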
# DLD-1 [2] = assay: Cytotoxicity against human DLD1 cells assessed as cell viability at 20 uM after 3 days by colorimetric MTT assay; details: DLD-1, 72 h, read-out: Activity; summary of the method: as §1
# DLD-1 [3] = assay: Cytotoxicity against human DLD1 cells assessed as cell viability at 1 uM after 3 days by colorimetric MTT assay; details: DLD-1, 72 h, read-out: Activity; summary of the method: as §1
# A549 [4] = assay: Cytotoxicity against human A549 cells assessed as cell viability at 20 uM after 3 days by colorimetric MTT assay; details: A549, 72 h, read-out: Activity; summary of the method: as §1
# MV4-11 [5] = assay: Cytotoxicity against human MV4-11 cells assessed as cell viability at 1 uM after 3 days by colorimetric MTT assay; details: MV4-11, 72 h, read-out: Activity
# Summary of the method: (§2)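 MV4-11 leukemia cells from ATCC, grown as recommended, were plated at 40,000 cells/well immediately before treatment. They were cultured 3 days in 5% FBS medium with compound from 20 mM DMSO stocks diluted in RPMI (final ≤20 µM, 0.1% v/v DMSO). MTT (0.5 mg/mL, 4 h) was followed by SDS/HCl solubilization and absorbance at 595 nm. Percent viability is relative to DMSO-treated controls; run twice in triplicate.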
# MV4-11 [6] = assay: Cytotoxicity against human MV4-11 cells assessed as cell viability at 20 uM after 3 days by colorimetric MTT assay; details: MV4-11, 72 h, read-out: Activity; summary of the method: as §2
# MV4-11 [7] = assay: Cytotoxicity against human MV4-11 cells assessed as cell viability at 10 uM after 3 days by colorimetric MTT assay; details: MV4-11, 72 h, read-out: Activity; summary of the method: as §2
# DLD-1 [8] = assay: Cytotoxicity against human DLD1 cells assessed as cell viability at 10 uM after 3 days by colorimetric MTT assay; details: DLD-1, 72 h, read-out: Activity; summary of the method: as §1
# A549 [9] = assay: Cytotoxicity against human A549 cells assessed as cell viability at 10 uM after 3 days by colorimetric MTT assay; details: A549, 72 h, read-out: Activity; summary of the method: as §1
SMILES,viability at 1 µM (A549 [1]),viability at 20 µM (DLD-1 [2]),viability at 1 µM (DLD-1 [3]),viability at 20 µM (A549 [4]),viability at 1 µM (MV4-11 [5]),viability at 20 µM (MV4-11 [6]),viability at 10 µM (MV4-11 [7]),viability at 10 µM (DLD-1 [8]),viability at 10 µM (A549 [9])
O=C1COc2ccc(-c3nn(-c4ccc(Cl)cc4)cc3-c3ccccc3)cc2N1,84.4%,47.1%,61.9%,52.4%,108%,91.9%,–,–,–
COc1cc2ncnc(Nc3ccc(F)c(Cl)c3)c2cc1OCCCN1CCOCC1 [GEFITINIB],84.4%,–,87%,–,92.4%,–,7%,65.7%,61.5%
Cc1ccccc1-n1cc(-c2ccccc2)c(-c2ccc3c(c2)NC(=O)CO3)n1,94.8%,62.9%,92.2%,85.3%,99.4%,54.2%,–,–,–
O=C1COc2ccc(-c3nn(-c4ccc(F)cc4)cc3-c3ccccc3)cc2N1,78.2%,45.2%,64.4%,56.4%,107%,92.6%,–,–,–
COc1ccc(-n2cc(-c3ccccc3)c(-c3ccc4c(c3)NC(=O)CO4)n2)cc1,95.6%,35.6%,92.2%,42.6%,106%,59.9%,–,–,–
CCN(CC)CCNC(=O)c1c(C)[nH]c(/C=C2\C(=O)Nc3ccc(F)cc32)c1C [SUNITINIB],102%,–,92.9%,–,1.4%,–,0.5%,52.7%,37.4%
Cc1ccc(NC(=O)c2ccc(CN3CCN(C)CC3)cc2)cc1Nc1nccc(-c2cccnc2)n1 [IMATINIB],108%,–,89.9%,–,105%,–,82%,91.5%,98.6%
O=C1COc2ccc(-c3[nH]c(-c4c[nH]c5ncccc45)nc3-c3ccccc3)cc2N1,100%,53.5%,97.7%,86.8%,111%,8.9%,–,–,–
COc1cc2/c(=N/c3ccc(Br)cc3F)nc[nH]c2cc1OCC1CCN(C)CC1 [VANDETANIB],88.7%,–,88.6%,–,84.1%,–,1.6%,37.9%,41.7%
O=C1COc2ccc(-c3nn(-c4cc(Cl)cc(Cl)c4)cc3-c3ccccc3)cc2N1,93.1%,52.2%,90.3%,70.2%,105%,50.5%,–,–,–
O=C1COc2ccc(-c3nn(-c4ccc(Br)cc4)cc3-c3ccccc3)cc2N1,81.5%,54.2%,66.4%,58.8%,108%,91.5%,–,–,–
COc1ccc(-c2nc(-c3ccccc3)c(-c3ccc4c(c3)NC(=O)CO4)[nH]2)cc1,101%,19.1%,96%,38.1%,108%,1.2%,–,–,–
O=C1COc2ccc(-c3[nH]c(-c4ccc(Cl)cc4Cl)nc3-c3ccccc3)cc2N1,97.4%,61.9%,97.8%,68.3%,109%,41.1%,–,–,–
O=C1COc2ccc(-c3nn(-c4ccccc4)cc3-c3ccccc3)cc2N1,92.2%,47.7%,77%,59.7%,117%,97.9%,–,–,–
O=C1COc2ccc(-c3[nH]c(-c4ccc(C(F)(F)F)cc4)nc3-c3ccccc3)cc2N1,103%,12.1%,95%,21.7%,111%,0.6%,–,–,–
CNC(=O)c1cc(Oc2ccc(NC(=O)Nc3ccc(Cl)c(C(F)(F)F)c3)cc2)ccn1 [SORAFENIB],103%,–,93.4%,–,1.6%,–,0.7%,28%,28.6%
C#Cc1cccc(Nc2ncnc3cc(OCCOC)c(OCCOC)cc23)c1 [ERLOTINIB],83%,–,85.7%,–,98.3%,–,16.8%,55.4%,68.5%
O=C1COc2ccc(-c3[nH]c(-c4ccc(F)cc4)nc3-c3ccccc3)cc2N1,97.1%,29.5%,94.8%,37.5%,108%,1.1%,–,–,–
O=C1COc2ccc(-c3[nH]c(-c4ccccc4)nc3-c3ccccc3)cc2N1,95.6%,47.3%,98.2%,58.5%,105%,7.6%,–,–,–
